Results taken from ChEMBL document CHEMBL4004891, “Antioxidant Properties of Novel Dimers Derived from Natural β-Elemene through Inhibiting H2O2-Induced Apoptosis” (ACS Med Chem Lett, 2017).
Calls of active or inactive are those of the source. No cut-off for these calls is given here.

Tests used:
HUVEC [1] = test: Cytotoxicity against HUVEC assessed as increase in cell viability at 0.1 to 50 uM after 24 hrs by MTT assay relative to control; format: cell-based; details: human
In short: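 Normal HUVECs incubated 24 h with 0.1−50 μM, no H2O2; viability by MTT assay; means ± SD, n = 3.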

HUVEC [2] = test: Cytoprotective activity against H2O2-induced cell injury in HUVEC assessed as cell survival at 10 uM pretreated for 24 hrs followed by H2O2-stimulation after 2 hrs by MTT assay (reference value: 60.21%); format: functional; details: Homo sapiens, read-out: Survival
HUVEC [3] = test: Effect on total JNK protein level in HUVEC at 0.1 to 10 uM pretreated for 24 hrs followed by H2O2-stimulation for 2 hrs by western blot analysis; format: cell-based; details: human
[4] = biological target: MAP kinase p38 (Homo sapiens) (UniProt O15264+Q15759+Q16539+P53778); test: Inhibition of H2O2-induced p38 phosphorylation in HUVEC pretreated for 24 hrs followed by H2O2-stimulation after 2 hrs by western blot analysis
HUVEC [5] = test: Cytoprotective activity against H2O2-induced cell injury in HUVEC assessed as inhibition of apoptosis by measuring early apoptotic cells at 0.1 uM pretreated for 24 hrs followed by H2O2-stimulation after 2 hrs by Annexin-V-APC/7AAD staining based flow cytometry (reference value: 34.96%); format: functional, Homo sapiens; set-up: scale not given: the % may be the effect or the level left
HUVEC [6] = test: Cytoprotective activity against H2O2-induced cell injury in HUVEC assessed as inhibition of apoptosis by measuring early apoptotic cells at 1 uM pretreated for 24 hrs followed by H2O2-stimulation after 2 hrs by Annexin-V-APC/7AAD staining based flow cytometry (reference value: 34.96%); format: functional, Homo sapiens; set-up: scale not given: the % may be the effect or the level left
HUVEC [7] = test: Cytoprotective activity against H2O2-induced cell injury in HUVEC assessed as increase in nitric oxide level pretreated for 24 hrs followed by H2O2-stimulation after 2 hrs by DAF-FM-DA probe based fluorescent imaging analysis; format: functional; details: Homo sapiens
In short: (§1)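 Pretreatment 24 h at 0.1, 1 and 10 μM before 0.5 mM H2O2 for 2 h in HUVECs; LDH release, MDA content, SOD activity and NO secretion then measured.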

HUVEC [8] = test: Cytoprotective activity against H2O2-induced cell injury in HUVEC assessed as inhibition of apoptosis by measuring late apoptotic cells at 1 uM pretreated for 24 hrs followed by H2O2-stimulation after 2 hrs by Annexin-V-APC/7AAD staining based flow cytometry (reference value: 10.78%); format: functional, Homo sapiens; set-up: scale not given: the % may be the effect or the level left
HUVEC [9] = test: Cytoprotective activity against H2O2-induced cell injury in HUVEC assessed as inhibition of apoptosis by measuring necrotic cells at 10 uM pretreated for 24 hrs followed by H2O2-stimulation after 2 hrs by Annexin-V-APC/7AAD staining based flow cytometry (reference value: 0.45%); format: functional, Homo sapiens; set-up: scale not given: the % may be the effect or the level left
HUVEC [10] = test: Cytoprotective activity against H2O2-induced cell injury in HUVEC assessed as cell survival at 0.01 uM pretreated for 24 hrs followed by H2O2-stimulation after 2 hrs by MTT assay (reference value: 60.21%); format: functional; details: Homo sapiens, read-out: Survival
HUVEC [11] = test: Cytoprotective activity against H2O2-induced cell apoptosis in HUVEC pretreated for 24 hrs followed by H2O2-stimulation for 2 hrs by Annexin-V-APC/7AAD staining based flow cytometry; format: functional; details: Homo sapiens
HUVEC [12] = test: Effect on total ERK1/2 protein level in HUVEC at 0.1 to 10 uM pretreated for 24 hrs followed by H2O2-stimulation for 2 hrs by western blot analysis; format: cell-based; details: human
HUVEC [13] = test: Effect on total p38 MAPK protein level in HUVEC at 0.1 to 10 uM pretreated for 24 hrs followed by H2O2-stimulation for 2 hrs by western blot analysis; format: cell-based; details: human
HUVEC [14] = test: Cytoprotective activity against H2O2-induced cell injury in HUVEC assessed as cell survival at 0.1 uM pretreated for 24 hrs followed by H2O2-stimulation after 2 hrs by MTT assay (reference value: 60.21%); format: functional; details: Homo sapiens, read-out: Survival
HUVEC [15] = test: Cytoprotective activity against H2O2-induced cell injury in HUVEC assessed as decrease in MDA level pretreated for 24 hrs followed by H2O2-stimulation after 2 hrs; format: functional, cell-based; details: Homo sapiens; in short: as §1
HUVEC [16] = test: Cytoprotective activity against H2O2-induced cell injury in HUVEC assessed as decrease in level of reactive oxygen species pretreated for 24 hrs followed by H2O2-stimulation after 2 hrs by DCFH-DA staining based fluorescence assay; format: functional; details: Homo sapiens
In short: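 DCF fluorescence imaging in HUVECs with or without pretreatment, exposed to H2O2; intensity expressed as percentage of control group fluorescence; means ± SD, n = 3.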

HUVEC [17] = test: Cytoprotective activity against H2O2-induced cell injury in HUVEC assessed as inhibition of apoptosis by measuring late apoptotic cells at 0.1 uM pretreated for 24 hrs followed by H2O2-stimulation after 2 hrs by Annexin-V-APC/7AAD staining based flow cytometry (reference value: 10.78%); format: functional, Homo sapiens; set-up: scale not given: the % may be the effect or the level left
HUVEC [18] = test: Cytoprotective activity against H2O2-induced cell injury in HUVEC assessed as inhibition of apoptosis by measuring necrotic cells at 1 uM pretreated for 24 hrs followed by H2O2-stimulation after 2 hrs by Annexin-V-APC/7AAD staining based flow cytometry (reference value: 0.45%); format: functional, Homo sapiens; set-up: scale not given: the % may be the effect or the level left
HUVEC [19] = test: Cytoprotective activity against H2O2-induced cell injury in HUVEC assessed as inhibition of apoptosis by measuring early apoptotic cells at 10 uM pretreated for 24 hrs followed by H2O2-stimulation after 2 hrs by Annexin-V-APC/7AAD staining based flow cytometry (reference value: 34.96%); format: functional, Homo sapiens; set-up: scale not given: the % may be the effect or the level left
HUVEC [20] = test: Cytoprotective activity against H2O2-induced cell injury in HUVEC assessed as cell survival at 1 uM pretreated for 24 hrs followed by H2O2-stimulation after 2 hrs by MTT assay (reference value: 60.21%); format: functional; details: Homo sapiens, read-out: Survival
HUVEC [21] = test: Cytoprotective activity against H2O2-induced cell injury in HUVEC assessed as level of reactive oxygen species by measuring fluorescence intensity at 0.1 to 10 uM pretreated for 24 hrs followed by H2O2-stimulation after 2 hrs by DCFH-DA staining based fluorescence assay (reference value: 3.3); format: functional, Homo sapiens
HUVEC [22] = test: Cytoprotective activity against H2O2-induced cell injury in HUVEC assessed as increase in cell survival pretreated for 24 hrs followed by H2O2-stimulation after 2 hrs by MTT assay; format: functional, cell-based; details: Homo sapiens
In short: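 MTT survival of H2O2-injured HUVECs after pretreatment at 10, 1, 0.1 and 0.01 μM; compared with H2O2-only model group; EC50 derived from concentration–response; means ± SD, n = 3.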

HUVEC [23] = test: Cytoprotective activity against H2O2-induced cell injury in HUVEC assessed as inhibition of apoptosis by measuring viable cells at 10 uM pretreated for 24 hrs followed by H2O2-stimulation after 2 hrs by Annexin-V-APC/7AAD staining based flow cytometry (reference value: 53.8%); format: functional, Homo sapiens
HUVEC [24] = test: Cytoprotective activity against H2O2-induced cell injury in HUVEC assessed as inhibition of apoptosis by measuring late apoptotic cells at 10 uM pretreated for 24 hrs followed by H2O2-stimulation after 2 hrs by Annexin-V-APC/7AAD staining based flow cytometry (reference value: 10.78%); format: functional, Homo sapiens; set-up: scale not given: the % may be the effect or the level left
HUVEC [25] = test: Cytoprotective activity against H2O2-induced cell injury in HUVEC assessed as inhibition of apoptosis by measuring viable cells at 1 uM pretreated for 24 hrs followed by H2O2-stimulation after 2 hrs by Annexin-V-APC/7AAD staining based flow cytometry (reference value: 53.8%); format: functional, Homo sapiens
HUVEC [26] = test: Cytoprotective activity against H2O2-induced cell injury in HUVEC assessed as increase in SOD activity pretreated for 24 hrs followed by H2O2-stimulation after 2 hrs; format: functional, cell-based; details: Homo sapiens; in short: as §1
[27] = biological target: Mitogen-activated protein kinase; ERK1/ERK2 (Homo sapiens) (UniProt P27361+P28482); test: Inhibition of H2O2-induced ERK1/2 phosphorylation in HUVEC pretreated for 24 hrs followed by H2O2-stimulation after 2 hrs by western blot analysis; format: protein assay
HUVEC [28] = test: Cytoprotective activity against H2O2-induced cell injury in HUVEC assessed as decrease in LDH release pretreated for 24 hrs followed by H2O2-stimulation after 2 hrs; format: functional, cell-based; details: Homo sapiens; in short: as §1
[29] = biological target: c-Jun N-terminal kinase, JNK (Homo sapiens) (UniProt P45983+P53779+P45984); test: Inhibition of H2O2-induced JNK phosphorylation in HUVEC pretreated for 24 hrs followed by H2O2-stimulation after 2 hrs by western blot analysis
HUVEC [30] = test: Cytoprotective activity against H2O2-induced cell injury in HUVEC assessed as increase in cell viability at 10 uM pretreated for 24 hrs followed by H2O2-stimulation after 2 hrs by MTT assay; format: functional, cell-based; details: Homo sapiens
HUVEC [31] = test: Cytoprotective activity against H2O2-induced cell injury in HUVEC assessed as inhibition of apoptosis by measuring viable cells at 0.1 uM pretreated for 24 hrs followed by H2O2-stimulation after 2 hrs by Annexin-V-APC/7AAD staining based flow cytometry (reference value: 53.8%); format: functional, Homo sapiens
HUVEC [32] = test: Cytoprotective activity against H2O2-induced cell injury in HUVEC assessed as inhibition of apoptosis by measuring necrotic cells at 0.1 uM pretreated for 24 hrs followed by H2O2-stimulation after 2 hrs by Annexin-V-APC/7AAD staining based flow cytometry (reference value: 0.45%); format: functional, Homo sapiens; set-up: scale not given: the % may be the effect or the level left

Sequence of Mitogen-activated protein kinase; ERK1/ERK2 (Homo sapiens) (P27361 whole entry, looked up): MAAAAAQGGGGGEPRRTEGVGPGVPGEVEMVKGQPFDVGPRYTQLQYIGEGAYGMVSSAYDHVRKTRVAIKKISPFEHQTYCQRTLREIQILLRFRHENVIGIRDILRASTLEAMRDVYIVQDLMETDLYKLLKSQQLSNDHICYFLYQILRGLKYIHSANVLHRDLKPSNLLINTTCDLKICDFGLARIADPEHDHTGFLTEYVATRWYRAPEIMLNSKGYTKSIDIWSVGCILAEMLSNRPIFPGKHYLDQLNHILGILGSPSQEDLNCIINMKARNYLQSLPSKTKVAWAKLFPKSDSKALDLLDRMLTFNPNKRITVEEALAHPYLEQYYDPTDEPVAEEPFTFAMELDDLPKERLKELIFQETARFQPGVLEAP
Sequence of Mitogen-activated protein kinase; ERK1/ERK2 (Homo sapiens) (P28482 whole entry, looked up): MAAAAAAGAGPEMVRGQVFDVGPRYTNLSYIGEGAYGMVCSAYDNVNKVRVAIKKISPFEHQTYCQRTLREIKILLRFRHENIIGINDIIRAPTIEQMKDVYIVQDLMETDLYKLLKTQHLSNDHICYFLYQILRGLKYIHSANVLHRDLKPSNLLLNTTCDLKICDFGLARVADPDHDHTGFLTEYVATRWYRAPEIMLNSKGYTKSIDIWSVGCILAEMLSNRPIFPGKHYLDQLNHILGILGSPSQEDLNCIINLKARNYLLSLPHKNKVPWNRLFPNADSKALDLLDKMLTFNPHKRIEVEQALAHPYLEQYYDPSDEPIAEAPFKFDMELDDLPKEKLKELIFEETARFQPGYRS

C=C[C@]1(C)CC[C@@H](C(=C)COC(=O)/C=C/C(=O)OCC(=C)[C@@H]2CC[C@@](C)(C=C)[C@H](C(=C)C)C2)C[C@H]1C(=C)C
Activity (HUVEC [1]): > 90% | viability at 10 µM (HUVEC [2]): 97% | Activity (HUVEC [3]): Non-Toxic | inhibition [4]: Dose-dependent effect | Activity (HUVEC [5]): 30.92% | Activity (HUVEC [6]): 23.59% | Activity (HUVEC [7]): Dose-dependent effect | Activity (HUVEC [8]): 7.92% | Activity (HUVEC [9]): 2.69% | viability at 0.01 µM (HUVEC [10]): 65.5% | Activity (HUVEC [11]): Dose-dependent effect | Activity (HUVEC [12]): Non-Toxic | Activity (HUVEC [13]): Non-Toxic | viability at 0.1 µM (HUVEC [14]): 76.7% | Activity (HUVEC [15]): Dose-dependent effect | Activity (HUVEC [16]): Dose-dependent effect | Activity (HUVEC [17]): 10.22% | Activity (HUVEC [18]): 0.18% | Activity (HUVEC [19]): 12.82% | viability at 1 µM (HUVEC [20]): 85.5% | Flu intensity (HUVEC [21]): 1.16 - 2.4 | Activity (HUVEC [22]): Dose-dependent effect | EC50 (HUVEC [22]): 0.22 µM | Activity (HUVEC [23]): 71.78% | Activity (HUVEC [24]): 12.71% | Activity (HUVEC [25]): 68.31% | Activity (HUVEC [26]): Dose-dependent effect | inhibition [27]: Dose-dependent effect | Activity (HUVEC [28]): Dose-dependent effect | inhibition [29]: Dose-dependent effect | Activity (HUVEC [30]): Active | Activity (HUVEC [31]): 58.55% | Activity (HUVEC [32]): 0.3%
